Bridge positions count the residues as written; N and C are the ends. Square brackets hold non-standard residues; d marks the D form. Peptide text beside a SMILES is read from it. * marks the point of attachment. X2 = CC(=O)OC[C@@H]1O[C@@H](*)[C@@H](OC(C)=O)[C@@H](OC(C)=O)[C@H]1OC(C)=O; X1 = OC[C@@H]1O[C@@H](*)[C@@H](O)[C@@H](O)[C@H]1O; Mpa = O=C(O)CCS
Assays:
[1] = Bioavailability in rat administered i.d.; type: ADME, organism-based; conditions: in vivo
Outline: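 Computed as (AUCii/doseii)/(AUCiv/doseiv). Anaesthetized male Sprague-Dawley rats received 100 μg intraintestinally into a cannulated jejunal segment or 1.0 μg iv via jugular vein, both in 0.9% NaCl. Plasma levels by RIA; AUC by trapezoidal rule.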

Rattus norvegicus [2] = assay: Area under the curve administered intraintestinal in rats.; type: ADME, organism-based; conditions: in vivo, other
Outline: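 Anaesthetized (Inactin) male Sprague-Dawley rats, 250–300 g, kept at 37 °C. 100 μg peptide in 1 mL 0.9% NaCl given into a cannulated, rinsed 15 cm small-intestine segment starting 10 cm distal to pylorus, after 30 min recovery. Carotid blood sampled, EDTA plasma assayed by RIA (antibody ADA 6). AUC by trapezoidal rule; mean ± SEM of n rats.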

Rattus norvegicus [3] = assay: Area under the curve administered intravenously in rats.; type: ADME, organism-based; conditions: in vivo, iv
Outline: (§1)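 Anaesthetized (Inactin) male Sprague-Dawley rats, 250–300 g. 1.0 μg peptide in 0.2 mL sterile 0.9% NaCl injected into a catheterized jugular vein. Carotid blood samples (0.2 mL) taken as EDTA plasma and quantified by RIA (ADA 6 antibody, [125I]Tyr2-DDAVP tracer). Half-life and trapezoidal AUC given as mean ± SEM of n rats.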

[4] = Cmax value administered intraintestinal in rats.; type: ADME, organism-based; conditions: rat, in vivo
Outline: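 Anaesthetized (Inactin) male Sprague-Dawley rats, 250–300 g, 37 °C. 100 μg peptide in 1 mL 0.9% NaCl given into a cannulated 15 cm intestinal segment. Plasma peptide measured by RIA at set time points; the maximal plasma concentration is reported as mean ± SEM of n rats.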

[5] = Degradation in vitro by alpha-chymotrypsin.; type: ADME
Outline: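 Peptide (1 mM final) incubated with α-chymotrypsin (1 mg/mL final) at 37 °C in 25 mM Tris, 65 mM NaCl, 2.5 mM CaCl2, pH 7.8. Reaction stopped with ice-cold TCA and centrifuged. Remaining peptide measured over time by RP-HPLC against an enzyme-free reference, giving the half-life.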

[6] = Degradation in vitro by rat intestinal juice.; type: ADME, organism-based
Outline: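 Rat intestinal juice was a 0.9% NaCl rinse of a 10 cm small-intestine segment, centrifuged at 10000g and stored at −20 °C. Incubation matched the chymotrypsin assay (1 mM peptide, 37 °C, pH 7.8) except for 165 mM Tris. Juice amount was set to degrade DDAVP at 2%/min. Time course by RP-HPLC.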

[7] = Half life administered intravenously in rats.; type: ADME, organism-based; conditions: rat, in vivo, iv; outline: as §1
[8] = Relative transport rate as the ratio of transport rate to that of PEG 1000.; type: ADME
Outline: (§2)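 Rat small-intestine pieces, about 35 cm distal to pylorus and free of Peyer's patches, mounted in a modified Ussing chamber (1.47 cm2) at 37 °C in oxygenated Krebs-Ringer, pH 7.4. Peptide, [3H]PEG 1000 and [14C]PEG 4000 added apically. Basolateral samples taken every 15 min and assayed by RIA or scintillation counting. Papp = (dQ/dt)/(A·C0), expressed relative to each PEG.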

[9] = Relative transport rate as the ratio of transport rate to that of PEG 4000.; type: ADME; outline: as §2
[10] = target: T1, Vasopressin receptor (Rattus norvegicus) (UniProt P48974+P30560+Q00788)
[11] = target: T1, Vasopressin receptor (Rattus norvegicus); assay: Percent inhibition of vasopressin receptor agonistic activity in vivo in rats; type: functional, organism-based; conditions: concentration not given here
Outline: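 Overnight-hydrated male Sprague-Dawley rats. Peptide injected 1 min before a fixed vasopressin dose, set per rat to give similar antidiuretic responses. Inhibition was read at a 330-fold molar excess over vasopressin as percent inhibition of the antidiuretic effect. Mean of two experiments.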

[12] = target: T1, Vasopressin receptor (Rattus norvegicus); assay: Compound was tested in vitro for its ability to displace radioligand [3H]vasopressin from the vasopressin receptor in rat renal medullary membrane in absence of V1-antagonist; type: functional, cell membranes; conditions: Renal medulla
Outline: (§3)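 Rat renal medullary membranes (250 μg protein) incubated for 120 min at room temperature with 1 nM [3H]vasopressin and increasing peptide concentrations, with or without 10 nM of the V1 antagonist [Phenylac1,D-Tyr(Me)2,Arg6,8,Lys-NH2 9]vasopressin. Membranes were pelleted and washed, and bound label was counted by liquid scintillation.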

[13] = target: T1, Vasopressin receptor (Rattus norvegicus); assay: Compound was tested in vitro for its ability to displace radioligand [3H]vasopressin from the vasopressin receptor in rat renal medullary membrane in presence of V1-antagonist; type: functional, cell membranes; conditions: Renal medulla; outline: as §3

SMILES | bioavailability [1] [%] | AUC (Rattus norvegicus [2]) [ng·h/mL] | AUC (Rattus norvegicus [3]) [ng·h/mL] | Cmax [4] [ng/mL] | half-life [5] [min] | half-life [6] [min] | half-life [7] [min] | Ratio [8] | Ratio [9] | Antidiuretic activity [10] | inhibition [11] [%] | Displacement [12] [%] | Displacement [13] [%]
NC(=O)CNC(=O)[C@@H](CCCN=C(N)N)NC(=O)[C@@H]1CCCN1C(=O)[C@@H]1CSSCCC(=O)N[C@H](Cc2ccc(O)cc2)C(=O)N[C@@H](Cc2ccccc2)C(=O)N[C@@H](CO)C(=O)N[C@@H](CC(N)=O)C(=O)N1 | 0.5 | 2.35 | 4.63 | 1.4 | 37 | 280 | 32 | 0.62 | 1.66 | – | – | – | –
NC(=O)CNC(=O)[C@H](CCCN=C(N)N)NC(=O)[C@@H]1CCCN1C(=O)[C@@H]1CSSCCC(=O)N[C@H](Cc2ccc(O)cc2)C(=O)N[C@@H](Cc2ccccc2)C(=O)N[C@@H](CO)C(=O)N[C@@H](CC(N)=O)C(=O)N1 | – | – | – | – | – | – | – | – | – | 810 IU µM-1 | – | – | –
NC(=O)CNC(=O)[C@H](CCCN=C(N)N)NC(=O)[C@@H]1CCCN1C(=O)[C@@H]1CSSCCC(=O)N[C@@H](Cc2ccc(O)cc2)C(=O)N[C@@H](Cc2ccccc2)C(=O)N[C@@H](CO[C@@H]2O[C@@H](CO)[C@H](O)[C@H](O)[C@@H]2O)C(=O)N[C@@H](CC(N)=O)C(=O)N1 ([Mpa]YFS(X1)NCPRG-NH2; disulfide 1-6) | 1.6 | 5.75 | 3.52 | 2.5 | 37 | 320 | 20 | 0.96 | 2.56 | 0.06 IU µM-1 | 4 | 55 | 55
CC(=O)OC[C@@H]1O[C@@H](OC[C@@H]2NC(=O)[C@H](Cc3ccccc3)NC(=O)[C@H](Cc3ccc(O)cc3)NC(=O)CCSSC[C@@H](C(=O)N3CCC[C@H]3C(=O)N[C@@H](CCCN=C(N)N)C(=O)NCC(N)=O)NC(=O)[C@H](CC(N)=O)NC2=O)[C@@H](OC(C)=O)[C@@H](OC(C)=O)[C@H]1OC(C)=O ([Mpa]YFS(X2)NCPRG-NH2; disulfide 1-6) | 2.1 | 10.3 | 4.97 | 3.6 | 180 | 230 | 35 | 1.09 | 2.83 | 0.31 IU µM-1 | 3 | 45 | 45
NC(=O)CC[C@@H]1NC(=O)[C@H](Cc2ccccc2)NC(=O)[C@H](Cc2ccc(O)cc2)NC(=O)CCSSC[C@@H](C(=O)N2CCC[C@H]2C(=O)N[C@H](CCCN=C(N)N)C(=O)NCC(N)=O)NC(=O)[C@H](CC(N)=O)NC1=O [DESMOPRESSIN] | 0.1 | 0.867 | 7.65 | 0.8 | 13 | 20 | 39 | 0.57 | 1.57 | – | – | – | –

— ChEMBL document CHEMBL1128574, “Glycosylated peptide hormones: pharmacological properties and conformational studies of analogues of [1-desamino,8-D-arginine]vasopressin” (J Med Chem, 1995)
